Measurements collected from several papers.
Target: Inhibitor of nuclear factor kappa-B kinase subunit beta (IKBKB, Homo sapiens, UniProt O14920)
Method: competition with immobilised ligand
One construct used (O14920 1-756): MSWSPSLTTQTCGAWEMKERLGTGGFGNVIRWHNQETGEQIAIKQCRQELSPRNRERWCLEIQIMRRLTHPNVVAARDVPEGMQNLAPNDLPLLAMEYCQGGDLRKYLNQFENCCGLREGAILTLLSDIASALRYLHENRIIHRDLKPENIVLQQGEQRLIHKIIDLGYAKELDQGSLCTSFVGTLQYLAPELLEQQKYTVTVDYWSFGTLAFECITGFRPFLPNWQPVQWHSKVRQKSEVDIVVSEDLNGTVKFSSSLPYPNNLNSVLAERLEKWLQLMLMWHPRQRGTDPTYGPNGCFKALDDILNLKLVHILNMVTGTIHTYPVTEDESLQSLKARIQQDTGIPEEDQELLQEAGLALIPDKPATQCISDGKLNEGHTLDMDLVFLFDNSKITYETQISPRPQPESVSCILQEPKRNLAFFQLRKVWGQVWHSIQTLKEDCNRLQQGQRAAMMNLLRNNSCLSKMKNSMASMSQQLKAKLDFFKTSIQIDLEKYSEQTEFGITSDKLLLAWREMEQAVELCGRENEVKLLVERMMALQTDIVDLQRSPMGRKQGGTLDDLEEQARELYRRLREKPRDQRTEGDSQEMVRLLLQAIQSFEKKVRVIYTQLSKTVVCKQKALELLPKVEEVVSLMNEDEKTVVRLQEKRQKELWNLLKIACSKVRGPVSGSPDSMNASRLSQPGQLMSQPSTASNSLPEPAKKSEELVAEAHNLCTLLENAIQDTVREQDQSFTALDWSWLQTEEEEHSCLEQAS

SMILES | assay | setting | remaining binding
COc1cnc(Nc2cccc(S(N)(=O)=O)c2)nc1N1CCN(c2ccccc2)C(=O)C1 | binding | 1 µM | 93%
N[C@H]1CCN(c2nccc(-c3cnn4ncccc34)n2)C1 | binding | 1 µM | 91%
O=C(NCCCN1CCOCC1)c1ccc(Nc2nccc(-c3cc4ccccc4s3)n2)cc1 | binding | 1 µM | 5.1%
C[C@@H]1CN(c2ccc3ncc(-c4ccc5[nH]nc(C6CC6)c5c4)n3n2)C[C@H](C)O1 | binding | 0.5 µM | 89%
C[C@@H]1CCN(c2nccc(-c3cnn4ncccc34)n2)C1 | binding | 1 µM | 77%
O=C(c1ccc(Nc2nccc(-c3cc4ccccc4s3)n2)cc1)N1CCC(N2CCCC2)CC1 | binding | 1 µM | 0.1%
COc1ccnn2ncc(-c3ccnc(N(C)C)n3)c12 | binding | 1 µM | 98%
CC(C)(C)c1ccc(-c2nc(CBr)nn2-c2cccc(O)c2)cc1 | cell-free assay | 10 µM | 70%
N#Cc1ccccc1CSc1nnc2c(n1)[nH]c1ccccc12 | binding | 10 µM | 100%
CN(C)c1ncc(F)c(-c2cnn3ncccc23)n1 | binding | 1 µM | 80%
CCOC(=O)c1cc2cc(-c3cc(C(=O)NCc4ccc(C(=O)O)cc4)nn3C)ccc2[nH]1 | cell-free assay | 0.1 µM | 100%
FC(F)(F)Oc1cccc(-c2cnc3ccc(-c4ccncc4)nn23)c1 | cell-free assay | 5 µM | 56%
CNC(=O)Nc1ccc2c(c1)CC[C@@]21OC(=O)N(CC(=O)N(Cc2ccc(F)cc2)[C@@H](C)C(F)(F)F)C1=O | cell-free assay | 1 µM | 83%
c1cnn2ncc(-c3ccnc(N4CCC45COC5)n3)c2c1 | binding | 1 µM | 40%
O=C(c1ccc(Nc2ncc(Cl)c(-c3cc4ccccc4s3)n2)cc1)N1CCC(N2CCCC2)CC1 | binding | 1 µM | 0.1%
CN1CCN(c2cnc3c(C4CCN(C(=O)c5ccc(OC(F)(F)F)cc5N)CC4)ncnc3c2)CC1 | cell-free assay | 1 µM | 100%
Nc1ncc2c(n1)-c1c([nH]c3ccc(C#CC4CC4)cc13)CCCC2 | binding | 1 µM | 100%
CN(CCCC(F)(F)F)c1nccc(-c2cnn3ncccc23)n1 | binding | 1 µM | 100%
Cc1c(NC(=O)c2cc(C(N)=O)nc3cc(F)ccc23)c(C(F)(F)F)nn1Cc1ccc(C(C)(C)C)cc1 | cell-free assay | 1 µM | 100%
CNC(=O)[C@@H]1CC[C@@H](n2c(-c3ccc4cnccc4c3)nc3ccc(C(=O)NCc4cccc(C(N)=O)c4)cc32)C1 | binding | 1 µM | 100%
CC(=O)N1CCC(c2ccc(C(=O)NC3=NCCN3)cc2C(F)(F)F)CC1 | cell-free assay | 1 µM | 85%
O=C(Nc1c[nH]nc1C(=O)NC1CCNCC1)c1cc(F)cc(F)c1 | binding | 1 µM | 100%
CCCOc1ccc([C@@H]2[C@@H](C(=O)O)[C@H](c3ccc4c(c3)OCO4)CN2CC(=O)Nc2c(CC)cccc2CC)cc1 | cell-free assay | 1 µM | 94%
C[C@@H](c1ccc(-n2cnc3c(N)ncnc32)cc1)N1CCc2nn(C)c(Cc3ccccc3)c2C1=O | binding | 0.1 µM | 68%
C[C@@]1(Cc2ccc(C#N)cc2)C(=O)N(c2cc(Cl)cc(Cl)c2)c2ncc(C(=O)NC3(c4nc(C5CCC5)no4)CC3)n21 | cell-free assay | 1 µM | 100%
F[C@@H]1CCN(c2nccc(-c3cnn4ncccc34)n2)C1 | binding | 1 µM | 100%
